Laboratory results: ChEMBL document CHEMBL1132286, “Design, synthesis, and dopamine receptor modulating activity of spiro bicyclic peptidomimetics of L-prolyl-L-leucyl-glycinamide” (J Med Chem, 1999)
Several values for one entry are separate records, joined by “and”; a condition that tells them apart may be missing. Equal entries are not always repeated. Peptide text beside a SMILES is read from it.

Key:
D(2) dopamine receptor [1] = biological target: T1, D(2) dopamine receptor (Homo sapiens, UniProt P14416); test: Inhibitor constant of compound for high affinity component of [3H]spiroperidol/N-propylnorapomorphine binding to Dopamine receptor D2 in absence of Gpp(NH)p (pretreatment with 100 nM of compound)
T1 sequence (P14416 whole entry): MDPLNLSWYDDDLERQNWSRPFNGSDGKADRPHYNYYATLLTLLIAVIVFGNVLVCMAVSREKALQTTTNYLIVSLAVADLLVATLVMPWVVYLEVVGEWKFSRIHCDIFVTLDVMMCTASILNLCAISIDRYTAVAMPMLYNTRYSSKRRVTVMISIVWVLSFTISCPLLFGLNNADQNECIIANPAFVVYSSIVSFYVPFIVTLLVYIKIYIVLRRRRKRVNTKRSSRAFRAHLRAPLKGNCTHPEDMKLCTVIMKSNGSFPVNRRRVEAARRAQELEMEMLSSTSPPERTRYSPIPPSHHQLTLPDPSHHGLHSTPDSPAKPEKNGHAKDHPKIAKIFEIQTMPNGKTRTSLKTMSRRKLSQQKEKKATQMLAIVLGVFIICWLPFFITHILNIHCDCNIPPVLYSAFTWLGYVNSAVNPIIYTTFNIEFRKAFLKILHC
In short: (§1)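 D2 receptor binding: [3H]spiroperidol displaced by the agonist N-propylnorapomorphine, run without or with Gpp(NH)p (100 μM). The assay was done either with 100 nM test-compound pretreatment or untreated as its control. High- and low-affinity dissociation constants (KH, KL) and receptor fractions (RH, RL, RH/RL) are reported. Values are mean ± SEM of 3–4 separate experiments, each done in duplicate or triplicate.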

D(2) dopamine receptor [2] = biological target: T1, D(2) dopamine receptor; test: Inhibitor constant of compound for high affinity component of [3H]spiroperidol/N-propylnorapomorphine binding to Dopamine receptor D2 in presence of Gpp(NH)p; in short: as §1
D(2) dopamine receptor [3] = biological target: T1, D(2) dopamine receptor; test: Inhibitor constant of compound for high affinity component of [3H]spiroperidol/N-propylnorapomorphine binding to Dopamine receptor D2 in presence of Gpp(NH)p (pretreatment with 100 nM of compound); in short: as §1
D(2) dopamine receptor [4] = biological target: T1, D(2) dopamine receptor; test: Inhibitor constant of compound for low affinity component of [3H]spiroperidol/N-propylnorapomorphine binding to Dopamine receptor D2 in absence of Gpp(NH)p; in short: as §1
D(2) dopamine receptor [5] = biological target: T1, D(2) dopamine receptor; test: Inhibitor constant of compound for low affinity component of [3H]spiroperidol/N-propylnorapomorphine binding to Dopamine receptor D2 in absence of Gpp(NH)p (pretreatment with 100 nM of compound); in short: as §1
D(2) dopamine receptor [6] = biological target: T1, D(2) dopamine receptor; test: Inhibitor constant of compound for low affinity component of [3H]spiroperidol/N-propylnorapomorphine binding to Dopamine receptor D2 in presence of Gpp(NH)p; in short: as §1
D(2) dopamine receptor [7] = biological target: T1, D(2) dopamine receptor; test: Percent of Dopamine receptor D2 in high affinity state for the compound in absence of Gpp(NH)p; in short: as §1
D(2) dopamine receptor [8] = biological target: T1, D(2) dopamine receptor; test: Percent of Dopamine receptor D2 in high affinity state for the compound in absence of Gpp(NH)p (pretreatment with 100 nM of compound).; in short: as §1
D(2) dopamine receptor [9] = biological target: T1, D(2) dopamine receptor; test: Percent of Dopamine receptor D2 in high affinity state for the compound in presence of Gpp(NH)p; in short: as §1
D(2) dopamine receptor [10] = biological target: T1, D(2) dopamine receptor; test: Percent of Dopamine receptor D2 in high affinity state for the compound in presence of Gpp(NH)p (pretreatment with 100 nM of compound).; in short: as §1
D(2) dopamine receptor [11] = biological target: T1, D(2) dopamine receptor; test: Percent of Dopamine receptor D2 in low affinity state for the compound in absence of Gpp(NH)p; in short: as §1
D(2) dopamine receptor [12] = biological target: T1, D(2) dopamine receptor; test: Percent of Dopamine receptor D2 in low affinity state for the compound in absence of Gpp(NH)p (pretreatment with 100 nM of compound).; in short: as §1
D(2) dopamine receptor [13] = biological target: T1, D(2) dopamine receptor; test: Percent of Dopamine receptor D2 in low affinity state for the compound in presence of Gpp(NH)p; in short: as §1
D(2) dopamine receptor [14] = biological target: T1, D(2) dopamine receptor; test: Percent of Dopamine receptor D2 in low affinity state for the compound in presence of Gpp(NH)p (pretreatment with 100 nM of compound).; in short: as §1
D(2) dopamine receptor [15] = biological target: T1, D(2) dopamine receptor; test: Inhibitor constant of compound for high affinity component of [3H]spiroperidol/N-propylnorapomorphine binding to Dopamine receptor D2 in absence of Gpp(NH)p; in short: as §1
Rattus norvegicus [16] = test: Percent increase in apomorphine induced rotational behavior in the 6-hydroxydopamine lesioned rat model of hemiparkinsonism by 0.001 mg/Kg of compound given intraperitoneally; type: functional
In short: (§2)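 Rats with a unilateral 6-hydroxydopamine lesion of the substantia nigra received the test compound ip (0.00001–1 mg/kg) together with apomorphine (0.25 mg/kg, ip), n = 4. Contralateral rotations were counted over 10 min and expressed as percent change from the control rotational response, mean ± SEM.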

D(2) dopamine receptor [17] = biological target: T1, D(2) dopamine receptor; test: Ratio of the high affinity state over low affinity state of dopamine D2 receptor in the absence of Gpp(NH)p.; in short: as §1
D(2) dopamine receptor [18] = biological target: T1, D(2) dopamine receptor; test: Ratio of the high affinity state over low affinity state of dopamine D2 receptor in the absence of Gpp(NH)p. (pretreatment with 100 nM of compound).; in short: as §1
D(2) dopamine receptor [19] = biological target: T1, D(2) dopamine receptor; test: Ratio of the high affinity state over low affinity state of dopamine D2 receptor in the presence of Gpp(NH)p.; in short: as §1
D(2) dopamine receptor [20] = biological target: T1, D(2) dopamine receptor; test: Ratio of the high affinity state over low affinity state of dopamine D2 receptor in the presence of Gpp(NH)p. (pretreatment with 100 nM of compound).; in short: as §1
Rattus norvegicus [21] = test: Percent increase in apomorphine induced rotational behavior in the 6-hydroxydopamine lesioned rat model of hemiparkinsonism by 0.01 mg/Kg of compound given intraperitoneally; type: functional; in short: as §2

Ki (D(2) dopamine receptor [1])	Ki (D(2) dopamine receptor [2])	Ki (D(2) dopamine receptor [3])	Ki (D(2) dopamine receptor [4])	Ki (D(2) dopamine receptor [5])	Ki (D(2) dopamine receptor [6])	RH (D(2) dopamine receptor [7])	RH (D(2) dopamine receptor [8])	RH (D(2) dopamine receptor [9])	RH (D(2) dopamine receptor [10])	RL (D(2) dopamine receptor [11])	RL (D(2) dopamine receptor [12])	RL (D(2) dopamine receptor [13])	RL (D(2) dopamine receptor [14])	Ki (D(2) dopamine receptor [15])	RH/RL (D(2) dopamine receptor [17])	RH/RL (D(2) dopamine receptor [18])	RH/RL (D(2) dopamine receptor [19])	RH/RL (D(2) dopamine receptor [20])	SMILES	also measured
0.05 nM	0.196 nM	0.09 nM	190 nM	188 nM	260 nM and 211 nM	53%	68%	17%	55%	47%	32%	83%	45%	0.067 nM	1.13	2.12	0.2	1.22	NC(=O)[C@H]1CS[C@@H]2CC[C@]3(CCCN3C(=O)[C@@H]3CCCN3)C(=O)N12	Activity (Rattus norvegicus [16]): 88%
0.04 nM	0.13 nM	0.06 nM	73.2 nM	60.1 nM	60 nM and 78 nM	49%	61%	19%	32%	51%	41%	82%	72%	0.09 nM	0.96	1.48	0.23	0.44	CC(C)C[C@H](NC(=O)[C@@H]1CCCN1)C(=O)NCC(N)=O (H-Pro-Leu-Gly-NH2)	–
0.031 nM	0.122 nM	0.064 nM	196 nM	168 nM	246 nM and 202 nM	52%	64%	15%	53%	48%	36%	85%	47%	0.071 nM	1.08	1.77	0.17	1.12	NC(=O)C1CCS[C@@H]2C[C@]3(CCCN3C(=O)[C@@H]3CCCN3)C(=O)N12 (some centres undefined)	Activity (Rattus norvegicus [21]): 95%
